Measured values from ChEMBL document CHEMBL3603811, “Design, chemical synthesis and biological evaluation of 3-spiromorpholinone/3-spirocarbamate androsterone derivatives as inhibitors of 17β-hydroxysteroid dehydrogenase type 3” (Bioorg Med Chem, 2015).

Key:
[1] = target: T1, 17-beta-hydroxysteroid dehydrogenase type 3 (Rattus norvegicus) (UniProt O54939); assay: Inhibition of 17beta-HSD3 in rat testes microsomes using [14C]-4-androstene-3,17-dione as substrate measured based on 18% of initial enzyme transformation at 0.1 uM after 2 hrs; conditions: Testis
T1 sequence (whole entry): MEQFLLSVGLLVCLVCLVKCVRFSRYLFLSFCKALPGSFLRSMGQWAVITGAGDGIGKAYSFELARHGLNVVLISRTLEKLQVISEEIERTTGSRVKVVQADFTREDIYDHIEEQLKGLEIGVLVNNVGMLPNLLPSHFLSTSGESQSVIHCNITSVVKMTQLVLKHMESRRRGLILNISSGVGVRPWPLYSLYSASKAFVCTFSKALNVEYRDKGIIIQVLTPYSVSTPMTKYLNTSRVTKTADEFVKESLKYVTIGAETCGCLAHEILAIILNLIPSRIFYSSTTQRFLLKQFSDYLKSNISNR
Procedure, shortened: (§1)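 Rat testis microsomes: homogenate in phosphate/sucrose/EDTA buffer pH 7.5 with protease inhibitors, spun 12,500g, then pellet from 100,000g, at 4 °C. Reaction 2 h at 37 °C in 50 mM sodium phosphate pH 7.4, 20% glycerol, 1 mM EDTA, with NADPH and [14C]-Δ4-dione (50 nM). Inhibitor in DMSO. [14C]-T and substrate identified against reference steroids and quantified. Percent transformation and percent inhibition calculated.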

[2] = target: T2, 17-beta-hydroxysteroid dehydrogenase type 3 (Homo sapiens) (UniProt P37058); conditions: LNCaP, 0.5 uM
T2 sequence (whole entry): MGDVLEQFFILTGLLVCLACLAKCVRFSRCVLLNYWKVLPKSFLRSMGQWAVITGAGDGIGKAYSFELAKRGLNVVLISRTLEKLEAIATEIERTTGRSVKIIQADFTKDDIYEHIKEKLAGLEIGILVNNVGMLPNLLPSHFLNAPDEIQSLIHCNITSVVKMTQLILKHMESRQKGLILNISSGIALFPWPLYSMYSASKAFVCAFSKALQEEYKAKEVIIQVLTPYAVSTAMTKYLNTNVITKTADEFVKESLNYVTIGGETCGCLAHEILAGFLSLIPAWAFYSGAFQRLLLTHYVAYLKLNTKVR

[3] = target: T1, 17-beta-hydroxysteroid dehydrogenase type 3 (Rattus norvegicus); assay: Inhibition of 17beta-HSD3 in rat testes microsomes using [14C]-4-androstene-3,17-dione as substrate measured based on 33% of initial enzyme transformation at 1 uM after 2 hrs; conditions: Testis; procedure, shortened: as §1
LAPC4 [4] = assay: Androgenic activity in human LAPC4 cells expressing androgen receptor assessed as induction of cell proliferation at 1 uM after 3 days by MTS assay relative to control; type: functional
Procedure, shortened: (§2)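 LAPC-4 (AR+) cells in RPMI-1640 with 5% dextran-coated charcoal-treated FBS to remove hormones. Triplicate cultures of 10,000 cells preincubated 24 h at 37 °C, 5% CO2. Compounds from 10^-2 M DMSO stock, diluted in medium, added for 3 days (final DMSO 0.05%; vehicle controls). Growth read by MTS. Androgenicity = % proliferation minus basal set at 100%.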

[5] = target: T1, 17-beta-hydroxysteroid dehydrogenase type 3 (Rattus norvegicus); assay: Inhibition of 17beta-HSD3 in rat testes microsomes using [14C]-4-androstene-3,17-dione as substrate measured based on 4% of initial enzyme transformation at 1 uM after 2 hrs; conditions: Testis; procedure, shortened: as §1
[6] = target: T1, 17-beta-hydroxysteroid dehydrogenase type 3 (Rattus norvegicus); assay: Inhibition of 17beta-HSD3 in rat testes microsomes using [14C]-4-androstene-3,17-dione as substrate measured based on 18% of initial enzyme transformation at 0.01 uM after 2 hrs; conditions: Testis; procedure, shortened: as §1
[7] = target: T1, 17-beta-hydroxysteroid dehydrogenase type 3 (Rattus norvegicus); assay: Inhibition of 17beta-HSD3 in rat testes microsomes using [14C]-4-androstene-3,17-dione as substrate measured based on 4% of initial enzyme transformation at 10 uM after 2 hrs; conditions: Testis; procedure, shortened: as §1
LAPC4 [8] = assay: Androgenic activity in human LAPC4 cells expressing androgen receptor assessed as induction of cell proliferation at 0.1 uM after 3 days by MTS assay relative to control; type: functional; procedure, shortened: as §2
[9] = target: T1, 17-beta-hydroxysteroid dehydrogenase type 3 (Rattus norvegicus); assay: Inhibition of 17beta-HSD3 in rat testes microsomes using [14C]-4-androstene-3,17-dione as substrate measured based on 33% of initial enzyme transformation at 10 uM after 2 hrs; conditions: Testis; procedure, shortened: as §1
[10] = target: T3, 17-beta-hydroxysteroid dehydrogenase type 3 (Rattus norvegicus, UniProt O54939); assay: Inhibition of 17beta-HSD3 in rat testes microsomes using [14C]-4-androstene-3,17-dione as substrate after 2 hrs; parameters: species or system Testis; procedure, shortened: as §1
T3 sequence (O54939 whole entry): T1 sequence (whole entry)

[11] = target: T1, 17-beta-hydroxysteroid dehydrogenase type 3 (Rattus norvegicus); assay: Inhibition of 17beta-HSD3 in rat testes microsomes using [14C]-4-androstene-3,17-dione as substrate measured based on 33% of initial enzyme transformation at 0.1 uM after 2 hrs; conditions: Testis; procedure, shortened: as §1
[12] = target: T1, 17-beta-hydroxysteroid dehydrogenase type 3 (Rattus norvegicus); assay: Inhibition of 17beta-HSD3 in rat testes microsomes using [14C]-4-androstene-3,17-dione as substrate measured based on 18% of initial enzyme transformation at 1 uM after 2 hrs; conditions: Testis; procedure, shortened: as §1

## C[C@@H]1CN(S(=O)(=O)c2ccccc2C(F)(F)F)[C@@H](C)CN1C[C@@]1(O)CC[C@@]2(C)[C@@H](CC[C@@H]3[C@@H]2CC[C@]2(C)C(=O)CC[C@@H]32)C1
[1]
  inhibition: 43.7%
[2]
  inhibition: 100%
[3]
  inhibition: 94.4%
LAPC4 [4]
  Activity: 0%
[5]
  inhibition: 96.4%
[6]
  inhibition: 32.4%
[7]
  inhibition: 97.1%
LAPC4 [8]
  Activity: 0%
[9]
  inhibition: 94%
[10]
  IC50: 13 nM
[11]
  inhibition: 89.4%

## C[C@]12CC[C@@]3(C[C@@H]1CC[C@@H]1[C@@H]2CC[C@]2(C)C(=O)CC[C@@H]12)CN(CCc1ccc(C(F)(F)F)cc1)CC(=O)O3
[3]
  inhibition: 92.1%
LAPC4 [4]
  Activity: 76.1%
LAPC4 [8]
  Activity: 40.2%
[9]
  inhibition: 93.3%
[11]
  inhibition: 70.7%

## C[C@]12CC[C@@]3(C[C@@H]1CC[C@@H]1[C@@H]2CC[C@]2(C)C(=O)CC[C@@H]12)CN(CCc1ccccc1)CC(=O)O3
[3]
  inhibition: 92.2%
LAPC4 [4]
  Activity: 79.7%
LAPC4 [8]
  Activity: 48.9%
[9]
  inhibition: 95.2%
[11]
  inhibition: 78.5%

## C[C@]12CC[C@@]3(C[C@@H]1CC[C@@H]1[C@@H]2CC[C@]2(C)C(=O)CC[C@@H]12)CN(Cc1ccc(C(F)(F)F)cc1)CC(=O)O3
[3]
  inhibition: 94%
LAPC4 [4]
  Activity: 31.7%
LAPC4 [8]
  Activity: 12.3%
[9]
  inhibition: 91.2%
[11]
  inhibition: 83.4%

## C[C@]12CC[C@@]3(C[C@@H]1CC[C@@H]1[C@@H]2CC[C@]2(C)C(=O)CC[C@@H]12)CN(Cc1ccccc1)CC(=O)O3
[1]
  inhibition: 56%
[3]
  inhibition: 91.6%
[12]
  inhibition: 89.2%
LAPC4 [4]
  Activity: 30.5%
[5]
  inhibition: 90.9%
[6]
  inhibition: 27.2%
[7]
  inhibition: 95.2%
LAPC4 [8]
  Activity: 8.1%
[9]
  inhibition: 94.3%
[11]
  inhibition: 80.8%

## C[C@]12CC[C@@]3(C[C@@H]1CC[C@@H]1[C@@H]2CC[C@]2(C)C(=O)CC[C@@H]12)CN(CCCCc1ccccc1)CC(=O)O3
[3]
  inhibition: 91.1%
LAPC4 [4]
  Activity: 19.2%
LAPC4 [8]
  Activity: 5.3%
[9]
  inhibition: 91.3%
[11]
  inhibition: 79.9%

## C[C@]12CC[C@@]3(C[C@@H]1CC[C@@H]1[C@@H]2CC[C@]2(C)C(=O)CC[C@@H]12)CN(CCCc1ccccc1)CC(=O)O3
[3]
  inhibition: 90.5%
LAPC4 [4]
  Activity: 55.5%
LAPC4 [8]
  Activity: 64.9%
[9]
  inhibition: 92.3%
[11]
  inhibition: 74.9%

## C[C@]12CC[C@@]3(C[C@@H]1CC[C@@H]1[C@@H]2CC[C@]2(C)C(=O)CC[C@@H]12)CN(Cc1ccc(OC(F)(F)F)cc1)CC(=O)O3
[3]
  inhibition: 93.8%
LAPC4 [4]
  Activity: 74.9%
LAPC4 [8]
  Activity: 45.9%
[9]
  inhibition: 95.7%
[11]
  inhibition: 79%

## C[C@]12CC[C@@]3(C[C@@H]1CC[C@@H]1[C@@H]2CC[C@]2(C)C(=O)CC[C@@H]12)CN(CC(CN1CCOCC1)OC(=O)C1CCCCC1)C(=O)O3 (some centres not stated)
[1]
  inhibition: 51.5%
[12]
  inhibition: 93.1%
LAPC4 [4]
  Activity: 9.4%
[5]
  inhibition: 93.9%
[7]
  inhibition: 97.2%
LAPC4 [8]
  Activity: 4.8%
